ChEMBL document CHEMBL1926571, “Design, synthesis and the effect of 1,2,3-triazole sialylmimetic neoglycoconjugates on Trypanosoma cruzi and its cell surface trans-sialidase” (Bioorg Med Chem, 2012)

Assays:
[1] = tested on: Trypanosoma cruzi; experiment: Inhibition of Trypanosoma cruzi N-terminus His-tagged trans-Sialidase using MuNANA as substrate at 1 mM after 10 mins by fluorometric analysis
Procedure, shortened: (§1)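 Recombinant His-tagged 70 kDa enzyme truncated of C-terminal repeats, retaining catalytic N-terminal domain. Triplicate wells: pH 7.4 phosphate buffer, enzyme and inhibitor (added as 4.0 or 2.0 mM solution, 1.0 or 0.5 mM final) preincubated 10 min at 26 °C; MuNANA added at 0.1 mM final. Released methylumbelliferone fluorescence (ex 360/em 460 nm) read after 10 min; percent inhibition.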

[2] = Cytotoxicity against C57BL/6 mouse spleen cells assessed as cell death at 500 to 780 uM mM after 24 hrs by propidium iodide staining-based flow cytometric analysis; conditions: 7.8 µM, in the assay text read “500 to 7.8 uM” for “500 to 780 uM”
Procedure, shortened: (§2)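 Spleen cells from C57BL/6 mice, red cells lysed 5 min (Tris-HCl pH 7.5/ammonium chloride), in RPMI 1640 with 10% FBS at 5×10^5 cells/well, exposed to a range of compound concentrations for 24 h at 37 °C. Tween 20 at 0.5% as death control. Stained with 10 µg/mL propidium iodide, read by flow cytometry.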

[3] = tested on: Trypanosoma cruzi; experiment: Inhibition of Trypanosoma cruzi N-terminus His-tagged trans-Sialidase using MuNANA as substrate at 0.5 mM after 10 mins by fluorometric analysis; procedure, shortened: as §1
[4] = tested on: Trypanosoma cruzi; experiment: Antitrypanosomal activity against Trypanosoma cruzi […] infected in monkey LLC-MK2 cells after 4 days by beta-galactosidase reporter gene assay; format: functional, organism-based; conditions: LLC-MK2, 96 h
Procedure, shortened: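 LLC-MK2 cells in phenol-red-free RPMI with 10% FBS, 2×10^3/well, grown 24 h, then infected with 1×10^4 trypomastigotes of T. cruzi Tulahuen expressing E. coli β-galactosidase; compounds added 24 h later (0.5 mM–3.5 µM) for 4 days. Lysed with PBS/0.5% Triton X-100 containing 100 µM CPRG, 4 h at 37 °C, A570. Concentration giving 50% trypanocidal activity reported as IC50.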

[5] = (§3) Inhibition of Trypanosoma cruzi trans-Sialidase
[6] = Cytotoxicity against C57BL/6 mouse spleen cells assessed as cell death at 0.5 mM after 24 hrs by propidium iodide staining-based flow cytometric analysis; conditions: 500 µM; procedure, shortened: as §2
[7] = tested on: Trypanosoma cruzi; experiment: as §3; conditions: concentration not given here
[8] = Binding affinity to Trypanosoma cruzi trans-Sialidase by surface plasmon resonance assay
[9] = Cytotoxicity against C57BL/6 mouse spleen cells assessed as cell death at 250 to 780 uM mM after 24 hrs by propidium iodide staining-based flow cytometric analysis; conditions: 7.8 µM, in the assay text read “250 to 7.8 uM” for “250 to 780 uM mM”; procedure, shortened: as §2

SMILES | inhibition [1] [%] | inhibition [3] [%] | IC50 [4] [µM] | IC50 [5] [µM] | other results
Cc1ccc(S(=O)(=O)Nc2ccc(C(=O)/C=C/c3ccc(O)c(O)c3)cc2)cc1 | – | – | – | 0.9 | –
Cc1ccc(S(=O)(=O)N2c3ccccc3C(=O)C3=Cc4cc(O)c(O)c5c(O)c(O)cc(c45)C32)cc1 (centres undefined) | – | – | – | 0.6 | –
CCCCCCCCO[C@@H]1O[C@H](CO)[C@H](O)[C@H](O)[C@H]1O | – | – | – | – | inhibition [7]: 84%
CCCCCCCCO[C@@H]1O[C@H](COC)[C@H](O)[C@H](O)[C@H]1O | – | – | – | – | inhibition [7]: 75%
Cc1ccc(S(=O)(=O)Nc2cccc(C(=O)/C=C/c3ccc(O)c(O)c3)c2)cc1 | – | – | – | 2.5 | –
CC(=O)N[C@H]1[C@H]([C@H](O)[C@H](O)CO)O[C@@](CCCc2ccccc2)(C(=O)O)C[C@@H]1O | – | – | – | – | Kd [8]: 160 µM
O=c1c(O)c(-c2cc(O)c(O)c(O)c2)oc2cc(O)cc(O)c12 [MYRICETIN] | – | – | – | 0.58 | –
O=C(Cn1ccnc1[N+](=O)[O-])NCc1ccccc1 [BENZNIDAZOLE] | – | – | 125 | – | –

Further lines, with some results ahead:

inhibition [1] [%] | inhibition [3] [%] | IC50 [4] [µM] | IC50 [5] [µM] | SMILES | other results
69 | 1.5 | > 2000 | – | CC(=O)N[C@H]1[C@H]([C@H](O)[C@H](O)CO)O[C@@](OCc2cn([C@H]3[C@@H](O)[C@H](O)O[C@H](CO)[C@@H]3O)nn2)(C(=O)O)C[C@@H]1O | Activity [2]: Non-toxic
88 | 1.5 | 475 | – | CC(=O)N[C@H]1[C@H]([C@H](O)[C@H](O)CO)O[C@@](OCc2cn([C@@H]3O[C@H](CO)[C@H](O)[C@H](O)[C@H]3O)nn2)(C(=O)O)C[C@@H]1O | Activity [6]: > 80%
91 | 30 | 260 | – | CC(=O)N[C@H]1[C@H]([C@H](O)[C@H](O)CO)O[C@@](OCc2cn(C[C@H]3O[C@H](O)[C@H](O)[C@@H](O)[C@H]3O)nn2)(C(=O)O)C[C@@H]1O | Activity [6]: 55%; Activity [9]: Non-toxic
5 | 1.5 | 369 | – | CO[C@H]1O[C@H](CO)[C@H](O)[C@H](OCc2cn(C(C(=O)O)C(C)O)nn2)[C@H]1O (some centres undefined) | Activity [6]: > 80%
67 | 1.5 | 726 | – | CC(=O)N[C@H]1[C@H]([C@H](O)[C@H](O)CO)O[C@@](OCc2cn([C@@H]3[C@@H](O)[C@@H](O)O[C@H](CO)[C@H]3O)nn2)(C(=O)O)C[C@@H]1O | Activity [2]: Non-toxic
